Test results from ChEMBL document CHEMBL5661985, “In silico design of novel probes for the atypical opioid receptor MRGPRX2” (Nat Chem Biol, 2017).
The source made the active and inactive calls. The rule behind the calls is not given here.

Columns and labels:
[1] = target: T1, Mas-related G-protein coupled receptor member X2 (Homo sapiens, UniProt Q96LB1); test: Agonist activity at N-terminal Flag-tagged human MRGPRX2 receptor expressed in tetracycline-induced FLP-IN/T-REX 293 cells assessed as increase in intracellular calcium release by FLIPR assay; type: functional, cell-based
T1 sequence (Q96LB1 whole entry): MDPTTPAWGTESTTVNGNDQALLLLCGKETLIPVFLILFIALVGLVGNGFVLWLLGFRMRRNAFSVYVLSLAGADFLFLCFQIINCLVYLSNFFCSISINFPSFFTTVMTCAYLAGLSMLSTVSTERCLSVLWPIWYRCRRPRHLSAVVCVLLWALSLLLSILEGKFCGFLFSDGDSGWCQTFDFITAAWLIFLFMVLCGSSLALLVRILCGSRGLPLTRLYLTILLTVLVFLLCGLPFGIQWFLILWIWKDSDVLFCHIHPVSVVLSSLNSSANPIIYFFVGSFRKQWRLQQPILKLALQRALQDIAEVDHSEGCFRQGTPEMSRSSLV

[2] = target: T1, Mas-related G-protein coupled receptor member X2; test: Agonist activity at MRGPRX2 (unknown origin) expressed in HTLA cells assessed as induction of beta-arrestin 2 recruitment incubated for 18 to 24 hrs by PRESTO-Tango assay; type: functional, cell-based
[3] = target: T2, Kappa-type opioid receptor (Homo sapiens, UniProt P41145); test: Agonist activity at KOR (unknown origin) by Glo sensor assay; type: functional
T2 sequence (P41145 whole entry): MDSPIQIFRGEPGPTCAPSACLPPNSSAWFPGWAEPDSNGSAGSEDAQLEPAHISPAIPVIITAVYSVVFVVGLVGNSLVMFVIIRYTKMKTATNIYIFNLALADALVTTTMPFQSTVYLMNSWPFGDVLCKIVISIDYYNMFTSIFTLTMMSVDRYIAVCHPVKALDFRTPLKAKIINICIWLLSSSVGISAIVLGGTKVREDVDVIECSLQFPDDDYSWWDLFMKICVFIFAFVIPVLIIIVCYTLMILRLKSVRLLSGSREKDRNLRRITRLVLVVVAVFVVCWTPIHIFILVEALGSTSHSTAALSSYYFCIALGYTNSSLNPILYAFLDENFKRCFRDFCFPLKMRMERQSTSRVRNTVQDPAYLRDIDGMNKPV

HTLA [4] = test: Agonist activity at MRGPRX2 D184E mutant (unknown origin) expressed in HTLA cells assessed as induction of beta-arrestin 2 recruitment incubated for 18 to 24 hrs by PRESTO-Tango assay; type: cell-based; conditions: Homo sapiens, time 18-24 hrs
Method in brief: (§1)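 β-arrestin2 recruitment by PRESTO-Tango: HTLA cells transiently transfected (calcium phosphate) with codon-optimized MRGPRX2-Tango (WT or point mutant) or MRGPRB2-Tango, plated next day 20,000 cells/well on poly-L-lysine; drug in HBSS/20 mM HEPES/0.3% BSA pH 7.4 for 18–24 h; Bright-Glo luminescence (RLU); curves n=3 in triplicate, mutants n=4 in triplicate.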

HTLA [5] = test: Agonist activity at MRGPRX2 D184N mutant (unknown origin) expressed in HTLA cells assessed as induction of beta-arrestin 2 recruitment incubated for 18 to 24 hrs by PRESTO-Tango assay; type: cell-based; conditions: Homo sapiens, time 18-24 hrs; method in brief: as §1
HTLA [6] = test: Agonist activity at MRGPRX2 E164Q mutant (unknown origin) expressed in HTLA cells assessed as induction of beta-arrestin 2 recruitment incubated for 18 to 24 hrs by PRESTO-Tango assay; type: cell-based; conditions: Homo sapiens, filed as agonist, time 18-24 hrs; method in brief: as §1
[7] = target: T3, Mas-related G-protein coupled receptor member X2 (Homo sapiens) (UniProt Q96LB1); test: Agonist activity at MRGPRX2 receptor in human LAD2 cells assessed as increase in degranulation incubated for 30 mins by beta-hexosaminidase assay; type: functional, cell-based; conditions: filed as agonist
T3 sequence (whole entry): T1 sequence (Q96LB1 whole entry)
Method in brief: (§2)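 β-Hexosaminidase release: LAD2 cells in fresh medium 18 h, washed in Tyrode's buffer pH 7.4, 10,000 cells/well; drug (single concentration or 8-point curve) added in triplicate, 30 min 37°C; supernatant and Triton X-100 lysate each reacted with NAG in citrate pH 4.5 for 90 min 37°C, stopped with carbonate pH 10, A405; % release = released/total ×100, minus vehicle.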

[8] = target: T3, Mas-related G-protein coupled receptor member X2 (Homo sapiens); test: Agonist activity at MRGPRX2 receptor in human LAD2 cells transfected with MRGPRX2 siRNA assessed as increase in degranulation incubated for 30 mins by beta-hexosaminidase assay; type: functional, cell-based
Method in brief: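 LAD2 cells (1.2 million/well) transfected with 25 nM MRGPRX2 siRNA pool or non-targeting pool, 72 h; 200,000 cells taken for β-hexosaminidase assay with EC80 concentration of agonist, 30 min 37°C; knockdown checked by qRT-PCR on 1 million cells; fold change % degranulation versus DMSO; two-way ANOVA with Sidak test.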

[9] = target: T3, Mas-related G-protein coupled receptor member X2 (Homo sapiens); test: Agonist activity at MRGPRX2 receptor in human LAD2 cells assessed as increase in degranulation incubated for 30 mins in presence of naloxone by beta-hexosaminidase assay; type: functional, cell-based; method in brief: as §2
[10] = target: T3, Mas-related G-protein coupled receptor member X2 (Homo sapiens); test: Agonist activity at N-terminal Flag-tagged human MRGPRX2 receptor expressed in tetracycline-induced FLP-IN/T-REX 293 cells assessed as increase in intracellular calcium release < 10 uM by FLIPR assay; type: functional, cell-based; conditions: filed as agonist
Method in brief: (§3)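 FLIPR calcium: FLP-IN/T-REX HEK-293-T stable line with N-terminal FLAG codon-optimized receptor, induced 24 h with 1 μg/mL tetracycline in 1% dialyzed FBS (uninduced cells as control); FLIPR calcium dye plus 2.5 mM probenecid 1 h 37°C; 10 s baseline, then drug in HBSS/20 mM HEPES/probenecid pH 7.4, 16-point curve 10 μM to 0.003 nM; fluorescence 120 s; fold over basal, n=3 triplicate.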

[11] = target: T3, Mas-related G-protein coupled receptor member X2 (Homo sapiens); test: Agonist activity at MRGPRX2 (unknown origin) expressed in HTLA cells assessed as induction of beta-arrestin 2 recruitment <10 uM incubated for 18 to 24 hrs by PRESTO-Tango assay; type: functional, cell-based; conditions: filed as agonist, time 18-24 hrs; method in brief: as §1
[12] = target: T3, Mas-related G-protein coupled receptor member X2 (Homo sapiens); test: Agonist activity at MRGPRX2 (unknown origin) expressed in HTLA cells assessed as induction of beta-arrestin 2 recruitment at 10 uM incubated for 18 to 24 hrs by PRESTO-Tango assay; type: functional, cell-based; conditions: filed as agonist, time 18-24 hrs; method in brief: as §1
[13] = target: T4, Tyrosine-protein kinase BTK (Homo sapiens, UniProt Q06187); test: Inhibition of BTK (unknown origin) by Kinome scan method
T4 sequence (Q06187 whole entry): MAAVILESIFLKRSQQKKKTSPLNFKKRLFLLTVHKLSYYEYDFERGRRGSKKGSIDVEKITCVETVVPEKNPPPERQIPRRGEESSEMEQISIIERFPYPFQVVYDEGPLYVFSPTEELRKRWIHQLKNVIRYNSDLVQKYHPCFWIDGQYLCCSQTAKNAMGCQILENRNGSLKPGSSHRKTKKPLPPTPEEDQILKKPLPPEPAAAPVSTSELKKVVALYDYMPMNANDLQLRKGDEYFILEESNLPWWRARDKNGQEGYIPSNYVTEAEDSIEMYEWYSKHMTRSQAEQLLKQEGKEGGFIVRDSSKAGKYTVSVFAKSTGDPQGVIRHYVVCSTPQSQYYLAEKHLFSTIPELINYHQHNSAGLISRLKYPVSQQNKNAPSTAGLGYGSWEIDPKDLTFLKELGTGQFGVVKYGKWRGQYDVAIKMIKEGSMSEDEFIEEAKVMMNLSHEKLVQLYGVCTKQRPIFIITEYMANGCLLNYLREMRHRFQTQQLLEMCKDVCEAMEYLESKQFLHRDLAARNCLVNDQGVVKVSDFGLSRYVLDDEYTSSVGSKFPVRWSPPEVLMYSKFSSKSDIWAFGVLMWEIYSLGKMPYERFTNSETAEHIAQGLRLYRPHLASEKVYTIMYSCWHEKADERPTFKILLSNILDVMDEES

[14] = target: T5, Mitogen-activated protein kinase 8 (Homo sapiens, UniProt P45983); test: Inhibition of JNK1 (unknown origin) by Kinome scan method
T5 sequence (P45983 whole entry): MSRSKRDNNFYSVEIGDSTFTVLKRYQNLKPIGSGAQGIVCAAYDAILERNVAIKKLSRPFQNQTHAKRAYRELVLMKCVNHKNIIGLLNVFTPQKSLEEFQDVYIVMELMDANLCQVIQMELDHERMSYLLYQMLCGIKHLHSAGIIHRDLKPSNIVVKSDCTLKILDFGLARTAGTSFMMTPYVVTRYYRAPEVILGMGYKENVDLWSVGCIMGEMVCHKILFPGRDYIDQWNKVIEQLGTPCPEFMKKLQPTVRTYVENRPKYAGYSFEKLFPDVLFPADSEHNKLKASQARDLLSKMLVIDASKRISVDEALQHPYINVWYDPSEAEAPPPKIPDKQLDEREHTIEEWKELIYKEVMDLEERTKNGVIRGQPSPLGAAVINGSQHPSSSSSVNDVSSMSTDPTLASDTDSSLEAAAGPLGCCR

[15] = target: T6, Mitogen-activated protein kinase 10 (Homo sapiens, UniProt P53779); test: Inhibition of JNK3 (unknown origin) by Kinome scan method
T6 sequence (P53779 whole entry): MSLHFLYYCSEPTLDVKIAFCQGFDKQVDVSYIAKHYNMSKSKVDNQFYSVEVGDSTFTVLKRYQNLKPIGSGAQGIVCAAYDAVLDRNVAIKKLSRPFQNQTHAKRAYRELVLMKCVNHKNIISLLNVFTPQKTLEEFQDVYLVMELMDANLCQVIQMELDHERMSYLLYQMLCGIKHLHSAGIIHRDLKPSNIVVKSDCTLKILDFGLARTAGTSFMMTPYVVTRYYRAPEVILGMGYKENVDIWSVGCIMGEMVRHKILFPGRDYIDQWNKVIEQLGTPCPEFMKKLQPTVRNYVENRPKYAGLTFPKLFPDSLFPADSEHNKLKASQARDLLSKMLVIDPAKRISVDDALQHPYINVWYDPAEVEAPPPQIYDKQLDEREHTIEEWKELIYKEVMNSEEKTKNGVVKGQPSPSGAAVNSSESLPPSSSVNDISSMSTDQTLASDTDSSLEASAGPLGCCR

[16] = target: T4, Tyrosine-protein kinase BTK; test: Binding affinity to BTK (unknown origin) assessed dissociation constant by Kinome scan method
[17] = target: T5, Mitogen-activated protein kinase 8; test: Binding affinity to JNK1 (unknown origin) assessed dissociation constant by Kinome scan method
[18] = target: T6, Mitogen-activated protein kinase 10; test: Binding affinity to JNK3 (unknown origin) assessed dissociation constant by Kinome scan method
[19] = target: T3, Mas-related G-protein coupled receptor member X2 (Homo sapiens); test: Agonist activity at MRGPRX2 receptor in human LAD2 cells assessed as increase in intracellular calcium release by FLIPR assay; type: functional, cell-based; conditions: filed as agonist
Method in brief: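 LAD2 human mast cells seeded 50,000/well in Tyrode's buffer with calcium dye, 1 h before drug; 10 s baseline, drug added, fluorescence followed 120 s; expressed as fold calcium release over baseline; n=3 in triplicate.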

[20] = target: T3, Mas-related G-protein coupled receptor member X2 (Homo sapiens); test: Agonist activity at N-terminal Flag-tagged human MRGPRX2 receptor expressed in tetracycline-induced HEK-T cells assessed as increase in intracellular calcium release by FLIPR assay; type: functional, cell-based; conditions: HEK-T cell, filed as agonist; method in brief: as §3
[21] = target: T3, Mas-related G-protein coupled receptor member X2 (Homo sapiens); test: Agonist activity at N-terminal Flag-tagged human MRGPRX2 receptor expressed in HEK-T cells assessed as increase in intracellular calcium release by FLIPR assay; type: functional, cell-based; conditions: HEK-T cell; method in brief: as §3
Mu-type opioid receptor = Mu-type opioid receptor (Homo sapiens, UniProt P35372); test: Displacement of [3H]-DAMGO from MOR (unknown origin)
Chain of Mu-type opioid receptor (P35372 whole entry): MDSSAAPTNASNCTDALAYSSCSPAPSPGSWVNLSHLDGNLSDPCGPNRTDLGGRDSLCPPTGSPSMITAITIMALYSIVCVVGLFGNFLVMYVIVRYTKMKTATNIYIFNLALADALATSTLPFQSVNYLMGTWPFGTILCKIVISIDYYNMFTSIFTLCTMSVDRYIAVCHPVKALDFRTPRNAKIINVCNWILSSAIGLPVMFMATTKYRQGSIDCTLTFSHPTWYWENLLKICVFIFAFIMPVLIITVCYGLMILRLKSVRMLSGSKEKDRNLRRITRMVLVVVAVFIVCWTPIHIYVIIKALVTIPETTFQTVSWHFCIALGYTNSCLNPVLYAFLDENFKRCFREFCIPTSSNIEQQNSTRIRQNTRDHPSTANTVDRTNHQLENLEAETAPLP

[22] = target: T2, Kappa-type opioid receptor; test: Displacement of [3H]-Diprenorphine from KOR (unknown origin)
[23] = target: Delta-type opioid receptor (Homo sapiens, UniProt P41143); test: Displacement of [3H]-Naltrindole from DOR (unknown origin)
Chain of Delta-type opioid receptor (P41143 whole entry): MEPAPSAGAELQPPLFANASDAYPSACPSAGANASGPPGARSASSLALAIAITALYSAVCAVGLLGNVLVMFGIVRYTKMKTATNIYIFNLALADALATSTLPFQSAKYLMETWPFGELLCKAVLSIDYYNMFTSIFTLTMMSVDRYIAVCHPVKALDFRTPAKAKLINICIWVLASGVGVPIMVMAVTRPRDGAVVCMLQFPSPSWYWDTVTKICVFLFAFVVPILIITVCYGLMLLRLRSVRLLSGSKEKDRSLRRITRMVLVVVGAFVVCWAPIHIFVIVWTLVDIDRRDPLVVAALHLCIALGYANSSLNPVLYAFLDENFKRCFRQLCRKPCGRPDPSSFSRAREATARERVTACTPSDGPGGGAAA

[24] = target: T3, Mas-related G-protein coupled receptor member X2 (Homo sapiens); test: Agonist activity at MRGPRX2 receptor in human LAD2 cells assessed as increase in degranulation at 10 uM incubated for 30 mins by beta-hexosaminidase assay relative to control; type: functional, cell-based; conditions: filed as agonist; method in brief: as §2
[25] = target: T3, Mas-related G-protein coupled receptor member X2 (Homo sapiens); test: Agonist activity at MRGPRX2 receptor in human LAD2 cells assessed as increase in degranulation at 10 uM incubated for 30 mins in presence of IgE by beta-hexosaminidase assay relative to control; type: functional, cell-based; conditions: filed as agonist; method in brief: as §2
[26] = Cytotoxicity against HTLA cells expressing MRGPRX2 (unknown origin) at 1 uM after 24 hrs; type: toxicity, cell-based; conditions: human

**Q.** Which results are given for `CC[C@H](C)[C@H](NC(=O)[C@H](CCCNC(=N)N)NC(=O)[C@H](CCCNC(=N)N)NC(=O)[C@H](CC(C)C)NC(=O)[C@H](Cc1ccccc1)NC(=O)CNC(=O)CNC(=O)[C@@H](N)Cc1ccc(O)cc1)C(=O)N[C@@H](CCCNC(=N)N)C(=O)N1CCC[C@H]1C(=O)N[C@@H](CCCCN)C(=O)N[C@@H](CC(C)C)C(=O)N[C@@H](CCCCN)C(=O)O` [ANALOG OF DYNORPHIN A]?
**A.** EC50 ([1]; read-out: EC50): 1.1 µM; EC50 ([2]; read-out: pEC50 (converted)): 30.2 µM; EC50 [3]: 6 pM; Activity (HTLA [4]): inactive; Activity (HTLA [5]): inactive; Activity (HTLA [6]): Active; Activity [7]: Active; Activity [8]: inactive; Activity [9]: inactive

**Q.** With `Cc1cc2nc(-c3ccccc3)cc(N3CCC(N(C)C)C3)n2n1` (stereo not given) as the compound, how does the EC50 ([2]; read-out: EC50) read?
**A.** Its EC50 is 3 µM.

**Q.** And the Activity [10]?
**A.** The Activity was “Active”.

**Q.** What about the Activity [11] of the same compound?
**A.** Its Activity is “Active”.

**Q.** And the Activity [12]?
**A.** Its Activity is “Active”.

**Q.** And the IC50 [13]?
**A.** The IC50 was 20 µM.

**Q.** What about the IC50 [14] of the same compound?
**A.** The IC50 was 20 µM.

**Q.** And the IC50 [15]?
**A.** The IC50 was 20 µM.

**Q.** And the Kd [16]?
**A.** The Kd was 27 µM.

**Q.** And the Kd [17]?
**A.** Its Kd is 19 µM.

**Q.** What about the Kd [18] of the same compound?
**A.** Its Kd is greater than 30 µM.

**Q.** What about the Activity [19] of the same compound?
**A.** Its Activity is “Active”.

**Q.** With `CN1CCC2(c3cccc(O)c3)Cc3nc4ccccc4cc3CC2C1` (racemic) as the compound, how does the EC50 ([1]; read-out: EC50) read?
**A.** Its EC50 is 0.74 µM.

**Q.** What about the EC50 ([1]; read-out: pEC50 (converted)) of the same compound?
**A.** Its EC50 is 0.646 µM.

**Q.** And the EC50 ([2]; read-out: pEC50 (converted))?
**A.** Its EC50 is 1.82 µM.

**Q.** What about the Activity [20] of the same compound?
**A.** Its Activity is “Active”.

**Q.** And the Activity [21]?
**A.** The Activity was “inactive”.

**Q.** And the EC50 (Mu-type opioid receptor)?
**A.** Its EC50 is 0.324 µM.

**Q.** And the Ki (Mu-type opioid receptor)?
**A.** The Ki was 0.239 µM.

**Q.** And the EC50 [22]?
**A.** The EC50 was 88.7 µM.

**Q.** And the Ki [22]?
**A.** The Ki was 22 µM.

**Q.** And the EC50 [23]?
**A.** Its EC50 is 0.0131 µM.

**Q.** And the Ki [23]?
**A.** The Ki was 0.00294 µM.

**Q.** What about the Activity [19] of the same compound?
**A.** Its Activity is “Active”.

**Q.** What about the Activity [7] of the same compound?
**A.** Its Activity is “Active”.

**Q.** What about the Activity [8] of the same compound?
**A.** Its Activity is “inactive”.

**Q.** What about the Activity [24] of the same compound?
**A.** The Activity was 70%.

**Q.** And the Activity [25]?
**A.** The Activity was 70%.

**Q.** And the Activity [9]?
**A.** The Activity was “inactive”.

**Q.** What does the source list for `C[C@@H]1C[C@H]2Cc3ncc(-c4ccc5c(n4)C[C@@H]4C[C@@H](C)C[C@]56NCCC[C@H]46)cc3[C@]3(C1)NCCC[C@H]23` [COMPLANADINE A]?
**A.** EC50 ([1]; read-out: EC50): 18 µM; EC50 ([2]; read-out: pEC50 (converted)): 0.692 µM; Activity [26]: Toxic
